Reference: ChEMBL document CHEMBL3232958, “Antiproliferative and uncoupling effects of delocalized, lipophilic, cationic gallic acid derivatives on cancer cell lines. Validation in vivo in singenic mice” (J Med Chem, 2014)
Calls of active or inactive are those of the source. The rule behind the calls is not given here.

Columns and labels:
TA3/Ha [1] = experiment: Decrease of mitochondrial transmembrane potential in mouse TA3/Ha cell mitochondria at 0.2 nmol after 5 mins by safranin and JC-1 staining; type: functional
Outline: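 Mitochondria isolated from TA3/Ha tumour cells (washed, BSA-free), 1.0 mg/mL protein. Safranin 20 μM, read 5 min; then 2 mM glutamate + 2 mM malate, read 5 min; then cation added. ΔΨm followed as ΔA511−533nm spectrophotometrically.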

TA3/Ha [2] = experiment: Cytotoxicity against mouse TA3/Ha cells up to 24 hrs by lactate dehydrogenase assay; type: functional, cell-based
Outline: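 LDH release measured with a kit on 2 × 10^5 cells/mL incubated at 37 °C, 5% CO2, 90% humidity. Supernatant taken after centrifugation at 600g for 3 min, then 30 min with reaction mix at room temperature; absorbance read at 450 nm.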

CCRF-CEM = experiment: Cytotoxicity against human CCRF-CEM cells after 48 hrs by neutral red assay; type: functional, cell-based
Outline: (§1)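 Neutral red uptake after 48 h exposure at 37 °C, 5% CO2. Seeding: 1 × 10^5 cells/mL for TA3, TA3-MTX-R and CCRF-CEM; 4 × 10^4 cells/mL for MM3MG. Dye at 100 μg/mL for 2 h, then ethanol/acetic acid extraction and absorbance at 540 nm. IC50 from variable-slope sigmoidal dose–response fit; at least three independent experiments in triplicate, mean ± SEM.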

[3] = Toxicity in mouse TA3/Ha cells assessed as cell membrane integrity after 24 hrs using propidium iodide by flow cytometry; type: cell-based; conditions: 2 to 4 h, in the assay text read “after 2 to 4 hrs” for “after 24 hrs”
Outline: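 Membrane integrity by PI uptake on flow cytometry. Cells were seeded, grown for 24 h at 37 °C, 5% CO2, then given fresh medium with cation for 2 and 4 h before PI was added. Mean ± SEM of at least three experiments.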

[4] = Cytotoxicity against mouse multidrug-resistant TA3-MTX-R cells after 48 hrs by neutral red assay; type: functional, cell-based; outline: as §1
TA3/Ha [5] = experiment: Induction of apoptosis in mouse TA3/Ha cells assessed as early stage apoptotic cells at 0.5 uM after 24 to 48 hrs using annexin V/propidium iodide staining by flow cytometry; type: functional, cell-based
Outline: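 Annexin V-FITC/PI flow cytometry on 1 × 10^5 cells/mL treated for 24 and 48 h at 37 °C, 5% CO2. 5 min staining at room temperature; 5000 events recorded. Early apoptosis scored as annexin V+/PI−. Staurosporine 10 μM as positive control; at least three experiments, ANOVA with Bonferroni test.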

TA3/Ha [6] = experiment: Reduction of ATP level in mouse TA3/Ha cells after 2 hrs by CellTiter-Glo luminescent assay; type: functional, cell-based
Outline: (§2)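 CellTiter-Glo luminescence on 2 × 10^5 cells/mL incubated with cation for 2 h. Aliquot held 10 min at room temperature in the dark before reading; at least three experiments.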

[7] = Cytotoxicity against mouse MM3MG cells after 48 hrs by neutral red assay; type: cell-based; outline: as §1
[8] = Cytotoxicity against mouse TA3/Ha cells after 48 hrs by neutral red assay; type: functional, cell-based; outline: as §1
TA3/Ha [9] = experiment: Induction of apoptosis in mouse TA3/Ha cells assessed as caspase 3 activation at 0.5 uM after 24 hrs by Western blot analysis; type: functional, cell-based
Outline: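 Caspase 3 measured by Western blot. RIPA lysates, 50 μg protein run on 12% SDS–PAGE. Anti-caspase 3 (1:1000) and tubulin loading control (1:10000) overnight at 4 °C; HRP secondary for 2 h. ECL detection and densitometry.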

TA3/Ha [10] = experiment: Reduction of ATP level in mouse TA3/Ha cells at 1 to 20 uM after 2 hrs by CellTiter-Glo luminescent assay; type: functional, cell-based; outline: as §2
TA3/Ha [11] = experiment: Induction of NAD(P)H oxidation in mouse TA3/Ha cells assessed as reduction of NAD(P)H/NAD(P)+ ratio at 12 uM by spectrofluorometer analysis; type: functional, cell-based
Outline: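 Intact TA3 tumour cells, 2.5 mg protein/mL, in PBS pH 7.4 with 2.5 mM glutamine as substrate. Stirred and thermostatted at 25 °C. NAD(P)H autofluorescence (ex 340, em 420 nm) recorded as a time course by spectrofluorometer. Rotenone, FCCP or cation added during the trace.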

Compound	IC50 (CCRF-CEM) [µM]	IC50 [4] [µM]	IC50 [7] [µM]	IC50 [8] [µM]	further results
N#CC(C#N)=NNc1cccc(Cl)c1					Activity (TA3/Ha [1]): Active
O=C(OCCCCCCCCCCC[P+](c1ccccc1)(c1ccccc1)c1ccccc1)c1cc(O)c(O)c(O)c1.[Br-]	19.8	3.7	14.3	6.4	Activity (TA3/Ha [2]): Active; Activity [3]: Non-toxic; Activity (TA3/Ha [5]): Active; Activity (TA3/Ha [6]): Dose-dependent effect; Activity (TA3/Ha [9]): inactive; Activity (TA3/Ha [10]): Active
c1ccc(P(c2ccccc2)c2ccccc2)cc1	184	> 200	> 200	190	
C=C(C)[C@H]1Cc2c(ccc3c2O[C@@H]2COc4cc(OC)c(OC)cc4[C@@H]2C3=O)O1					Activity (TA3/Ha [11]): Active
O=C(O)c1cc(O)c(O)c(O)c1 [GALLIC ACID]	> 200	160	> 200	163	
